Calls of active or inactive are those of the source. The calls are words filed in the database; no cut-off is given here.
What was measured:
MV4-11 [1] = assay: Antiproliferative activity against human MV4-11 cells assessed as cell death at 10 uM after 48 hrs by CellTiter-Blue assay; format: functional, cell-based
How it was run: (§1)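 MV4-11 and PC-3 cells treated with 10 or 2 μM (or 0 μM) and sampled at 24 and 48 h. Viable cells measured by CellTiter-Blue resorufin fluorescence, read as in the EC50 assay, which is proportional to viable cell number. Representative of n = 2 experiments.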

Histone deacetylase 9 = Histone deacetylase 9 (Homo sapiens, UniProt Q9UKV0); assay: Inhibition of recombinant human C-terminal His-tagged HDAC9 (604 to 1066 residues) expressed in baculovirus expression system using Boc-Lys(trifluoroacetyl)-AMC as substrate preincubated for 1 hr followed by substrate addition measured after 2 hrs by fluorescence assay
How it was run: (§2)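 Recombinant HDAC incubated with serial compound dilutions at 30 °C for 1 h. Reaction run 2 h at 30 °C, stopped with developer containing trypsin and TSA. Fluorescence read after 30 min at 360/460 nm. Inhibition relative to control wells; IC50 from variable-slope fit.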

PC-3 [2] = assay: Induction of apoptosis in human PC3 cells assessed as increase in cleaved caspase-3 level at 1 to 2 uM after 24 hrs by Western blot method; format: functional, cell-based
How it was run: (§3)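 MV4-11 (1,500,000/well) or PC-3 (300,000/well) grown 12 h, then treated 24 h at 1 and 2 μM, with 5 μM SAHA as reference. RIPA lysis, sonication and centrifugation, BCA normalization. NuPAGE 4–12% Bis-Tris gel in MES, transfer, primary antibodies 1/1000 overnight at 4 °C. Actin as loading control.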

PC-3 [3] = assay: Cell cycle arrest in human PC3 cells assessed as accumulation at G2/M phase up to 2 uM after 24 hrs by propidium iodide staining based flow cytometry; format: functional
MV4-11 [4] = assay: Induction of p53 degradation in human MV4-11 cells up to 500 nM after 6 hrs in presence of proteasome inhibitor bortezomib by Western blot analysis; format: functional, cell-based
[5] = biological target: T1, Protein deacetylase HDAC6 (Homo sapiens) (UniProt Q9UBN7); assay: Inhibition of HDAC6 in human PC3 cells assessed as increase in acetylated tubulin level at 1 to 2 uM after 24 hrs by Western blot method; format: cell-based; how it was run: as §3
T1 sequence (whole entry): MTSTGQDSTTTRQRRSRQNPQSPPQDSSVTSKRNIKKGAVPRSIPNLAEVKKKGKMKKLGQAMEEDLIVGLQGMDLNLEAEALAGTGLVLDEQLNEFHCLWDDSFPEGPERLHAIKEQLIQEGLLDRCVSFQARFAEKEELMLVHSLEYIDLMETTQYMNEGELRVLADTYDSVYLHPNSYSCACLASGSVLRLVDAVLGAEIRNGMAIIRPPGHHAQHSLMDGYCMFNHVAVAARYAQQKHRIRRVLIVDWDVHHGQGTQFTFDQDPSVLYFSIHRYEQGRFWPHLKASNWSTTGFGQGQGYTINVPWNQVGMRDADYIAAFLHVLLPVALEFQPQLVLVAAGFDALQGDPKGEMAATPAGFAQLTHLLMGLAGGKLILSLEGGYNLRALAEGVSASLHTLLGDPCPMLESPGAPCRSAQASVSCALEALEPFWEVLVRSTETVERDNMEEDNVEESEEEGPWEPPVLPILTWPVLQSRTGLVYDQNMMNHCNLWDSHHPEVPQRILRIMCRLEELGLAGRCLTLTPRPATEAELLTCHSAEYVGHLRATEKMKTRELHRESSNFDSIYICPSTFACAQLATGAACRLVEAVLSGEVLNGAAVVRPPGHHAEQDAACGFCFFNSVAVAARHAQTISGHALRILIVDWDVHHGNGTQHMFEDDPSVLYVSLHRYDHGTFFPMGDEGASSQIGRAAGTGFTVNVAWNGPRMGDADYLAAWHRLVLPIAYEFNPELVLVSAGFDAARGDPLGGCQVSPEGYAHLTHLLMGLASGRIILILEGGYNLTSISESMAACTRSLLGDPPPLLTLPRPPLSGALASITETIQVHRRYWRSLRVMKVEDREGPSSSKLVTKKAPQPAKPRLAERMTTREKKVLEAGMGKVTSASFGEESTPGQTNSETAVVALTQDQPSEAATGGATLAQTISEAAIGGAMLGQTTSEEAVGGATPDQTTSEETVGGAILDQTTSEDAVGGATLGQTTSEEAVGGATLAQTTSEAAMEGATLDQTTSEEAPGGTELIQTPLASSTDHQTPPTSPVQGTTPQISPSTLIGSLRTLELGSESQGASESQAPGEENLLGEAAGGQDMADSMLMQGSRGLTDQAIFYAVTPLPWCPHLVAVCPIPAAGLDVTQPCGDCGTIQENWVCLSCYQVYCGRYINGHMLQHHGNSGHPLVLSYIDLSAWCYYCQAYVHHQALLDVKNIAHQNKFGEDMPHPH

[6] = biological target: Matrix metalloproteinase 2/9 (Homo sapiens) (UniProt P08253+P14780); assay: Inhibition of human MMP2/C-terminal hemopexin domain truncated MMP9 up to 50 uM preincubated for 10 to 15 mins followed by substrate addition measured after 2 hrs by fluorescence assay; format: protein assay
How it was run: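 Gelatinase kit assay: compound (100 μM stock), MMP inhibitor (40 μM stock) or activation buffer combined with MMP-2/MMP-9 in activation buffer. After 10–15 min, substrate added and incubated at 37 °C for 2 h. Fluorescence read at 320/405 nm.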

Histone deacetylase 2 [7] = biological target: T2, Histone deacetylase 2 (Homo sapiens, UniProt Q92769); assay: Inhibition of full length recombinant human C-terminal FLAG/His-tagged HDAC2 expressed in baculovirus expression system using Boc-Lys(acetyl)-AMC as substrate preincubated for 1 hr followed by substrate addition measured after 2 hrs by fluorescence assay; how it was run: as §2
PC-3 [8] = assay: Downregulation of HDAC6 protein expression in human PC3 cells at 1 to 2 uM after 24 hrs by Western blot method; format: functional, cell-based; how it was run: as §3
Histone deacetylase 4 = Histone deacetylase 4 (Homo sapiens, UniProt P56524); assay: Inhibition of recombinant human N-terminal GST-tagged/C-terminal His-tagged HDAC4 (627 to 1084 residues) expressed in baculovirus expression system using Boc-Lys(trifluoroacetyl)-AMC as substrate preincubated for 1 hr followed by substrate addition measured after 2 hrs by fluorescence assay; how it was run: as §2
PC-3 [9] = assay: Antiproliferative activity against human PC3 cells assessed as cell viability at 10 uM after 48 hrs by CellTiter-Blue assay relative to control; format: functional; conditions: PC-3, 48 h, read-out: Activity; how it was run: as §1
Histone deacetylase 2 [10] = biological target: T2, Histone deacetylase 2; conditions: 0.25 to 2 uM
[11] = biological target: T3, Protein deacetylase HDAC6 (Homo sapiens, UniProt Q9UBN7); assay: Inhibition of HDAC6 (unknown origin) using Boc-Lys(acetyl)-AMC as substrate preincubated for 1 hr followed by substrate addition measured after 2 hrs by fluorescence assay; how it was run: as §2
T3 sequence (Q9UBN7 whole entry): T1 sequence (whole entry)

MV4-11 [12] = assay: Induction of p53 degradation in human MV4-11 cells up to 2 uM up to 6 hrs by Western blot analysis; format: functional, cell-based
Histone deacetylase 1 = Histone deacetylase 1 (Homo sapiens, UniProt Q13547); conditions: 0.25 to 2 uM
Histone deacetylase 1, sequence (Q13547 whole entry): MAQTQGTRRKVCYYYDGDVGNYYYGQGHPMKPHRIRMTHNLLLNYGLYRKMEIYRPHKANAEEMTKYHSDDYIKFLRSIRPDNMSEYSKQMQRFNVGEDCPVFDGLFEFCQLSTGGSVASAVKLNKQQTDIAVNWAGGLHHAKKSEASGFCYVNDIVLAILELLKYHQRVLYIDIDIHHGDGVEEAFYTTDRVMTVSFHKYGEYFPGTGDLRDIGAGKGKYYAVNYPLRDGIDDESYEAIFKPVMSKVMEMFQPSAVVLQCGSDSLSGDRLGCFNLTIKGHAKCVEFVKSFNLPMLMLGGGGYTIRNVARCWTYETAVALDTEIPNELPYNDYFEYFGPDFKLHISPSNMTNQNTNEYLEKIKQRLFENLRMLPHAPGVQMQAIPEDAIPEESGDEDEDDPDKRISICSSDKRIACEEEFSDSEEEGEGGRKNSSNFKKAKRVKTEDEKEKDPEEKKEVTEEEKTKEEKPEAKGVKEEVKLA

T2 sequence (Q92769 whole entry): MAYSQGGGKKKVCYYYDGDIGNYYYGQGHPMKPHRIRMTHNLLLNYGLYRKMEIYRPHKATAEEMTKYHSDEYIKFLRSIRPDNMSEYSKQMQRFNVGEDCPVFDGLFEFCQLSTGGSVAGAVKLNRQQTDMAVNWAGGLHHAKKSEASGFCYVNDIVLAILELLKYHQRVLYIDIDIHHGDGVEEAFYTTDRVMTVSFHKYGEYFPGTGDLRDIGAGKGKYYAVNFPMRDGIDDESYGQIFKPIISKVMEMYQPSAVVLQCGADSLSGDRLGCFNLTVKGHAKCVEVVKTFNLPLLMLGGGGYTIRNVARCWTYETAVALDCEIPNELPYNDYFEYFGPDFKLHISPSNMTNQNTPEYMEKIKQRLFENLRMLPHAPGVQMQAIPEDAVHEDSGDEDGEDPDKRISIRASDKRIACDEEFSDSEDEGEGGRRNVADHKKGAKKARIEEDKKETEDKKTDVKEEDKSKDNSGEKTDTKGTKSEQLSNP
Histone deacetylase 9, sequence (Q9UKV0 whole entry, the tested form may be a part): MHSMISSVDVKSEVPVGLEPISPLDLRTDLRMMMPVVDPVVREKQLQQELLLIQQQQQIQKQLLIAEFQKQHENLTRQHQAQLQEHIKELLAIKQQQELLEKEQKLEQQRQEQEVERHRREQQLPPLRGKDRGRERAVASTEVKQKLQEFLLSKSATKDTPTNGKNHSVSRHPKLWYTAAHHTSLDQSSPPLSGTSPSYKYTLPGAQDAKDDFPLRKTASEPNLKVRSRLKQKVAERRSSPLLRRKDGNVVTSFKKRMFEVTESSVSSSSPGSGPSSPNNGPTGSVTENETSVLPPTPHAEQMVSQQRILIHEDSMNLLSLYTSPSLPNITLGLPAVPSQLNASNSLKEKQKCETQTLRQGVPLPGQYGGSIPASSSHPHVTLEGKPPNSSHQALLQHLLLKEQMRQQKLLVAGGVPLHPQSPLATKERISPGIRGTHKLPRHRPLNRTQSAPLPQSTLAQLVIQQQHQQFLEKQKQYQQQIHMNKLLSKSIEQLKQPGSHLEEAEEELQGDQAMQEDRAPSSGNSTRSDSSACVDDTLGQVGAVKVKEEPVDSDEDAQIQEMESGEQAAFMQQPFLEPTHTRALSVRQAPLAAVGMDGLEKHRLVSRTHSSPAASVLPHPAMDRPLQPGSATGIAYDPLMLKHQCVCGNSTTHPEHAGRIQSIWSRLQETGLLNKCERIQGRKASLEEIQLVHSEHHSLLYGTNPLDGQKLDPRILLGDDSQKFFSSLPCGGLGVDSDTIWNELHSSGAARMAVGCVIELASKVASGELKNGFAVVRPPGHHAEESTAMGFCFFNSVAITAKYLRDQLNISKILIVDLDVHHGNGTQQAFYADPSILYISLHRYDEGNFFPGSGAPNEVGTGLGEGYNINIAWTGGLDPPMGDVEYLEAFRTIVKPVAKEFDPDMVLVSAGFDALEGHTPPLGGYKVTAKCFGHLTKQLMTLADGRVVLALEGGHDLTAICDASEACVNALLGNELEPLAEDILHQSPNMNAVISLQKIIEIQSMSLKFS
Histone deacetylase 4, sequence (P56524 whole entry, the tested form may be a part): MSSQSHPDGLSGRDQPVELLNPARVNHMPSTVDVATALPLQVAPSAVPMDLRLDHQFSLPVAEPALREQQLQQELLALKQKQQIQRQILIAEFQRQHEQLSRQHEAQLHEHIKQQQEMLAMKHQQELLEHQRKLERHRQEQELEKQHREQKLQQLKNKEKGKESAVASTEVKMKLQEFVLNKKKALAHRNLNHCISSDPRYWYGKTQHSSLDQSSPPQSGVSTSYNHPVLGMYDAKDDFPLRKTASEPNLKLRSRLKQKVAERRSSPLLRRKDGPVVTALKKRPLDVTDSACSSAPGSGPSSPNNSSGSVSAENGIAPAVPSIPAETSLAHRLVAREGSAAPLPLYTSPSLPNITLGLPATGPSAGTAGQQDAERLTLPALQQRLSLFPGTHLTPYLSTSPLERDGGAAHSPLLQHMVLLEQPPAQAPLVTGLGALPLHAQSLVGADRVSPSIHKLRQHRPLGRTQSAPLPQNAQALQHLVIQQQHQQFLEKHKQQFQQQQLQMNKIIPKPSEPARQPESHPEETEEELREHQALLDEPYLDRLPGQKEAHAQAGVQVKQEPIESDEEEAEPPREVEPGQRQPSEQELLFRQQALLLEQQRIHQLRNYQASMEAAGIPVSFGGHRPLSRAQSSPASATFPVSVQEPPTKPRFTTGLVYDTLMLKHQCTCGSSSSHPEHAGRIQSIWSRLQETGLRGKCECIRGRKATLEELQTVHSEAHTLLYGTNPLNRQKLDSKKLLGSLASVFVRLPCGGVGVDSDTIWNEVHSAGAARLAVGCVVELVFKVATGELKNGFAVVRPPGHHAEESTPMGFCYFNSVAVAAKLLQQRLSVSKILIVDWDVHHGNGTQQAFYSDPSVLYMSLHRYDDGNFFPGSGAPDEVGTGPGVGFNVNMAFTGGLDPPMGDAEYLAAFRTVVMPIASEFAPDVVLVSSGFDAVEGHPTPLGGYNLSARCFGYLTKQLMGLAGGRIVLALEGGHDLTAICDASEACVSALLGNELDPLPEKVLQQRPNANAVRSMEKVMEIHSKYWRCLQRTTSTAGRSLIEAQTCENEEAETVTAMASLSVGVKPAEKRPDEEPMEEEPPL
Matrix metalloproteinase 2/9 (Homo sapiens), sequence (P08253 whole entry, looked up, the tested form may be a part): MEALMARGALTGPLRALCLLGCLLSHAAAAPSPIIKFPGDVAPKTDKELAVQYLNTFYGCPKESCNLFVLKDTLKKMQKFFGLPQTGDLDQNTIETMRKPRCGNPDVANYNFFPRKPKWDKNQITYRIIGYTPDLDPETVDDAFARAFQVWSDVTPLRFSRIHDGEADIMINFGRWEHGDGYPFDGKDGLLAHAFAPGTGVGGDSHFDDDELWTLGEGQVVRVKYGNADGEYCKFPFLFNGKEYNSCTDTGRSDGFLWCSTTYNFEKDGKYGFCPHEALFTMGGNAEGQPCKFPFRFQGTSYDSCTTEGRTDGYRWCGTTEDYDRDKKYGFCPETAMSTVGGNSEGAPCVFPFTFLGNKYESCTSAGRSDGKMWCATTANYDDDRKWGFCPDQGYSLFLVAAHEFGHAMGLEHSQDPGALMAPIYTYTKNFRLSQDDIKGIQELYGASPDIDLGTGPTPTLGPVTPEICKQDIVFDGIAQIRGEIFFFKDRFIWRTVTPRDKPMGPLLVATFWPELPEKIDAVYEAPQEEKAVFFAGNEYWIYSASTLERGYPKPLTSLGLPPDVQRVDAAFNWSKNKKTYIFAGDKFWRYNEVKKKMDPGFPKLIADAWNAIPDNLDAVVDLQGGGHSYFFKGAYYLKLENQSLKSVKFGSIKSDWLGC
Matrix metalloproteinase 2/9 (Homo sapiens), sequence (P14780 whole entry, looked up, the tested form may be a part): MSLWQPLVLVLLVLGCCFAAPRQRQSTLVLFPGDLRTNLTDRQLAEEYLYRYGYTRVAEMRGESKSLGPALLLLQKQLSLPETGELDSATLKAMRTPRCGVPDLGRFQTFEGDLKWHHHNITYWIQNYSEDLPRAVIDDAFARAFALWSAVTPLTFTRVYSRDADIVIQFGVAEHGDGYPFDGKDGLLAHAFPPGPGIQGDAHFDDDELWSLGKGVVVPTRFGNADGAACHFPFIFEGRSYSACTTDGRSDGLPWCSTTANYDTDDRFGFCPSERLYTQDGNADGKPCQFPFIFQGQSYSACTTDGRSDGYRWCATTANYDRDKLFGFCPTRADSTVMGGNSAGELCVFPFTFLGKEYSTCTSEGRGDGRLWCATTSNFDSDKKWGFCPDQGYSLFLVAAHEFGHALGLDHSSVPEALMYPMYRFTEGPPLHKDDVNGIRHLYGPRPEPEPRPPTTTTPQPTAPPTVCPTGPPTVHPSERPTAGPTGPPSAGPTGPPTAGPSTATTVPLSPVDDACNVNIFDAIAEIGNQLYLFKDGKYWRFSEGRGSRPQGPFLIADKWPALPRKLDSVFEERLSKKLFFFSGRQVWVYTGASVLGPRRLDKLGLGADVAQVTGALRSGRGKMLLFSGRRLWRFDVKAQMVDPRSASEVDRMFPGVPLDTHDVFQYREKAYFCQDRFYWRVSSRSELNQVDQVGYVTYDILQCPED

IC50 (Histone deacetylase 9): > 50 µM | inhibition [5]: inactive | inhibition [6]: inactive | IC50 (Histone deacetylase 2 [7]): 0.028 µM | IC50 (Histone deacetylase 4): > 50 µM | inhibition (Histone deacetylase 2 [10]): Active | IC50 [11]: 50 to 100 µM | inhibition (Histone deacetylase 1): Active
SMILES: CCCNNC(=O)c1ccc(NC(=O)[C@H](Cc2c[nH]c3ccccc23)NC(=O)c2ccc(OC)cc2)cc1
Activity (MV4-11 [1]): Active | Activity (PC-3 [2]): inactive | Activity (PC-3 [3]): Active | Activity (MV4-11 [4]): inactive | Activity (PC-3 [8]): inactive | viability at 10 µM (PC-3 [9]): 20% | Activity (MV4-11 [12]): Active
